From ChEMBL document CHEMBL3272318, “Antimalarials. 8. Synthesis of amino ethers as candidate antimalarials” (J Med Chem, 1976)
Calls of active or inactive are those of the source. The rule behind the calls is not given here.

Key:
Mus musculus = organism: Mus musculus; experiment: Toxicity in mouse infected with blood schizont stage of Plasmodium berghei; format: organism-based; settings: in vivo
Plasmodium gallinaceum = experiment: Antimalarial activity against sporozoite stage of Plasmodium gallinaceum infected in chick at 480 mg/kg; format: functional, organism-based; set-up: dose 480 mg/kg
Procedure, shortened: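 Prophylactic screen run at the Rane Laboratory (University of Miami) in chicks infected with Plasmodium gallinaceum. Compounds were tested at doses up to 480 mg/kg.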

Plasmodium berghei = experiment: Antimalarial activity against blood schizont stage of Plasmodium berghei infected in mouse at 640 mg/kg; format: functional, organism-based; set-up: dose 640 mg/kg

| Structure (SMILES) | Activity (Mus musculus) | Activity (Plasmodium gallinaceum) | Activity (Plasmodium berghei) |
| --- | --- | --- | --- |
| CCOC(C)(Cc1ccc(Cl)cc1)C1CCNCC1.Cl (stereo unspecified) | Toxic | inactive | inactive |
| CN1CCC(C2(C)OC2c2ccc(Cl)cc2)CC1.Cc1ccc(S(=O)(=O)O)cc1 (stereo unspecified) | Toxic | inactive | inactive |
| COC(c1ccc(Cl)cc1)C(C)C1CCNCC1.Cl (stereo unspecified) | Toxic | inactive | inactive |
| CCC(CC1CCNCC1)(OC)c1ccc(Cl)cc1 (stereo unspecified) | Toxic | inactive | inactive |
| CC(C)(Br)C(=O)c1ccc(-c2ccc(Cl)cc2)cc1 | Toxic | inactive | inactive |
| CC1(C2CCN(C(=O)O)CC2)OC1c1ccc(Cl)cc1 (stereo unspecified) | Toxic | inactive | inactive |
| CC(C)(Br)C(=O)c1ccc(Cl)cc1 | Toxic | inactive | inactive |
| CCOC(C)(CC1CCNCC1)c1ccc(Cl)cc1 (stereo unspecified) | Toxic | inactive | inactive |
| CCC(CC1CCCNC1)(OC)c1ccc(Cl)cc1 (stereo unspecified) | Toxic | inactive | inactive |
| CCC(Cc1ccc(Cl)cc1)(OC)C1CCCNC1.O=C(O)CCC(=O)O (stereo unspecified) | Toxic | inactive | inactive |
| CCOC(c1ccc(Cl)cc1)C(C)C1CCNCC1.O=C(O)CCC(=O)O (stereo unspecified) | Toxic | inactive | inactive |
| COC(CC1CCNCC1)c1ccc(Cl)cc1.Cl (stereo unspecified) | Toxic | inactive | inactive |
